According to ChEMBL document CHEMBL3286229 (J Med Chem, 2014):
Calls of active or inactive are those of the source. The rule behind the calls is not given here.

Assays:
[1] = molecular target: T1, GABA-A receptor; alpha-1/beta-2/gamma-2 (Homo sapiens, UniProt P14867+P18507+P47870); assay: Modulation of GABAA alpha1beta2gamma2S receptor (unknown origin) expressed in Xenopus laevis oocytes assessed as potentiation of GABA-induced chloride ion current at holding potential -70 mV by two-microelectrode voltage clamp assay; format: cell-based
T1 sequence (P14867 whole entry): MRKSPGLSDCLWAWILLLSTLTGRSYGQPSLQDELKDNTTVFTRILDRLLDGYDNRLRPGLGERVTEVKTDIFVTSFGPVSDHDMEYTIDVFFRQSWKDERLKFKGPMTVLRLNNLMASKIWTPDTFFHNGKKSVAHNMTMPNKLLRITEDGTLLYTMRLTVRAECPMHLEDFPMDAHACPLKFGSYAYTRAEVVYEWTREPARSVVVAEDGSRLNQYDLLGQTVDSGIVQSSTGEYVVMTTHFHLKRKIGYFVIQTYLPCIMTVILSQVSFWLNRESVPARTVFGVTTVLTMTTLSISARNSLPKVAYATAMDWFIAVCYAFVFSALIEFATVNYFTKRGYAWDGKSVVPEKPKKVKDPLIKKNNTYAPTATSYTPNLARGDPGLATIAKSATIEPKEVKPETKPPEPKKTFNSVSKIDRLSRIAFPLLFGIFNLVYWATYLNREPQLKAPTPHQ
T1 sequence (P47870 whole entry): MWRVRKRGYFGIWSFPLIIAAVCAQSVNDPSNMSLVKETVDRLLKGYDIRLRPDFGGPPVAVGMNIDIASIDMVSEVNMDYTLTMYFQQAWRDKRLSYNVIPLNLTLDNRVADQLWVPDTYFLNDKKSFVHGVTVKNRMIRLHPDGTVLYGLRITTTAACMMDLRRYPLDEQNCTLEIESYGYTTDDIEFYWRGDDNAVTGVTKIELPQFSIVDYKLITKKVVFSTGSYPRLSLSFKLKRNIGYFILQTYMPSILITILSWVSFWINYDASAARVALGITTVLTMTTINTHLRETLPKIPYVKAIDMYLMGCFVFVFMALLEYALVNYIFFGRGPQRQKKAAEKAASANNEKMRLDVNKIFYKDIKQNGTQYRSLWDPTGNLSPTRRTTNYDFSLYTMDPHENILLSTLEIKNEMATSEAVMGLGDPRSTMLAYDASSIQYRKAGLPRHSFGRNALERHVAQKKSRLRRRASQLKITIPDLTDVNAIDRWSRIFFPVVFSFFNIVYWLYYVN
T1 sequence (P18507 whole entry): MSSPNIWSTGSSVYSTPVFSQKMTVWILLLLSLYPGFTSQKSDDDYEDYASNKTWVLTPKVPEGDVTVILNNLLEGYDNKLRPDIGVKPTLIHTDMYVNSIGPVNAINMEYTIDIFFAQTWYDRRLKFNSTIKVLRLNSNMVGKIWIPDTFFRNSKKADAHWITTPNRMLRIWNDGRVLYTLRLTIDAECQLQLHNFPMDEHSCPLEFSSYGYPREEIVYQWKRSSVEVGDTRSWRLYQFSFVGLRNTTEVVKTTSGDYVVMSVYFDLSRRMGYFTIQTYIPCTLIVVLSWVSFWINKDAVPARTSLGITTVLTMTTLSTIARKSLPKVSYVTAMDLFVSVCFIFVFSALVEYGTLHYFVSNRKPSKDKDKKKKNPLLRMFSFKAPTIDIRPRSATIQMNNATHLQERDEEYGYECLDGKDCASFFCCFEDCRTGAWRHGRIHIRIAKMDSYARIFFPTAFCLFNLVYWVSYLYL
How it was run: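 Stage V–VI oocytes injected with α1, β2 and γ2S cRNAs mixed 1:1:10 and kept at 18 °C in modified ND96 (pH 7.4). Two-microelectrode voltage clamp at room temperature, holding potential −70 mV, electrodes with 2 M KCl. Compounds co-applied by fast perfusion with GABA at EC3–7. Washout lasted 1.5 min below 10 μM and 30 min at ≥10 μM. Oocytes with currents >3 μA discarded.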

Mus musculus [2] = assay: Anxiolysis activity in ip dosed C57BL/6N mouse assessed as time spent on open arms by elevated plus maze test; format: functional, organism-based
How it was run: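 Male C57BL/6N mice, 3–6 months old, given ip injections 30 min before testing. Vehicle was 0.9% NaCl with 10% DMSO and 3% Tween 80; doses in mg/kg, with saline controls. 5 min on an elevated plus maze (arms 50 × 5 cm, 1 m high, 180 Lux), starting in the centre facing an open arm. Time on open arms scored automatically by video.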

[3] = molecular target: Transient receptor potential cation channel subfamily V member 1 (Homo sapiens) (UniProt Q8NER1); assay: Activation of TRPV1 (unknown origin) expressed in Xenopus oocytes up to 100 uM; format: cell-based
Mus musculus [4] = assay: Sedative effect in ip dosed C57BL/6N mouse assessed as reduction in locomotor activity by open field test; format: organism-based; settings: in vivo
How it was run: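 Male C57BL/6N mice, 3–6 months old, dosed ip 30 min before testing. Vehicle was 0.9% NaCl with 10% DMSO and 3% Tween 80; doses in mg/kg. Ambulation recorded over 10 min in a 50 × 50 cm box fitted with infrared rearing detection.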

Chain of Transient receptor potential cation channel subfamily V member 1 (Homo sapiens) (Q8NER1 whole entry): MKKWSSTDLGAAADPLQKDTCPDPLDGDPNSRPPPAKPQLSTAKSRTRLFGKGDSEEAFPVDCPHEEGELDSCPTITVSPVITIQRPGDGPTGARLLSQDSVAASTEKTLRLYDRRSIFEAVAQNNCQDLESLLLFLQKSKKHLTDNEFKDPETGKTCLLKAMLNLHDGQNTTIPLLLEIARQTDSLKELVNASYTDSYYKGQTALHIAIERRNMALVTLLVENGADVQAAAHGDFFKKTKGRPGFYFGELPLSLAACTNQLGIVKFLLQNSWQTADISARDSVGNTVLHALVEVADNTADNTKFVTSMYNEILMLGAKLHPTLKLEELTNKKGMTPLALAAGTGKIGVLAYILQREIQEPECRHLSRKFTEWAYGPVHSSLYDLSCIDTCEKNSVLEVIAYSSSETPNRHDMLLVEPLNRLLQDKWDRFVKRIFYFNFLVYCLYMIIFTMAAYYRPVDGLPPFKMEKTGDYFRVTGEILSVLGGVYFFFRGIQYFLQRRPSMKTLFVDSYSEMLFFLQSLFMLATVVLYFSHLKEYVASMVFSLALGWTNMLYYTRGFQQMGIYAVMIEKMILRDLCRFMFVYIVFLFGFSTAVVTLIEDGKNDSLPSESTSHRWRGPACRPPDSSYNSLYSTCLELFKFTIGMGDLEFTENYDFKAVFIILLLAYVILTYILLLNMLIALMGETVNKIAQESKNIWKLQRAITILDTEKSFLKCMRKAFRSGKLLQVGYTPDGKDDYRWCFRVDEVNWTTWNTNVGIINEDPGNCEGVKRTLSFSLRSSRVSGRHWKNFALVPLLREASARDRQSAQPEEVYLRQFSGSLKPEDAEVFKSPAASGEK

| Structure (SMILES) | EC50 [1] [µM] | Activity (Mus musculus [2]) | Activity [3] | Activity (Mus musculus [4]) |
| --- | --- | --- | --- | --- |
| O=C(/C=C/C=C/c1ccc2c(c1)OCO2)N1CCCCC1 [PIPERINE] | 52.4 |  |  |  |
| CCCN(CCC)C(=O)/C=C/C=C/c1ccc2c(c1)OCO2 |  | Dose-dependent effect | inactive | Toxic |
| CCCCN(CCCC)C(=O)/C=C/C=C/c1ccc2c(c1)OCO2 |  |  | inactive | Toxic |
